Laboratory results from ChEMBL document CHEMBL2331102 (Bioorg Med Chem, 2013).
In brackets after ≈: the same amount, converted by molar mass. Activity calls are given as the source filed them. The rule behind the calls is not given here.

Experiments:
[1] = Selectivity index, ratio of IC50 for rat L6 cells to IC50 for Trypanosoma cruzi Tulahuen TcVI extracellular trypomastigotes forms; format: toxicity, cell-based; conditions: read-out: Ratio IC50
Method in brief: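 Ratio of the L6 myoblast cytotoxicity IC50 to the IC50 against β-galactosidase-expressing T. cruzi Tulahuen TcVI.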

Trypanosoma cruzi [2] = assay: Antitrypanosomal activity against Trypanosoma cruzi Tulahuen TcVI extracellular trypomastigotes forms transfected with beta-galactosidase gene infected in rat L6 cells assessed as inhibition of parasite growth after 4 days; format: functional, organism-based; conditions: L6, 96 h
Method in brief: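 L6 rat skeletal myoblasts were infected with extracellular trypomastigotes of β-galactosidase-transfected T. cruzi Tulahuen TcVI. After 48 h to establish infection, compound was added and incubation continued 4 days, exposing trypomastigote and intracellular amastigote forms.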

[3] = Kinetic solubility of the compound at pH 6.5 phosphate buffer by nephelometric analysis; format: physicochemical; conditions: read-out: Kinetic_solubility
Method in brief: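 Kinetic solubility in phosphate buffer at pH 6.5, determined by nephelometry and reported in µg/mL.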

Trypanosoma cruzi [4] = assay: Antitrypanosomal activity against Trypanosoma cruzi Tulahuen TcVI infected in Swiss mouse model of Chagas disease assessed as decrease in blood parasitemia level at 100 mg/kg once daily for 5 consecutive days through oral gavage starting on day 8 post infection measured 14 days post infection; format: functional; design: scale not given: the % may be the effect or the level left
Method in brief: (§1)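 Female Swiss mice (n = 5 per group) were infected with 25,000 blood-form T. cruzi Tulahuen TcVI trypomastigotes. From day 8 post-infection, they received once-daily oral gavage for 5 consecutive days. Blood trypomastigotes/mL were counted on days 8, 9, 12 and 14 pi, and efficacy was taken as decreased parasitemia versus vehicle-treated mice on day 14.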

CYP3A4/5 = CYP3A4/5 (Homo sapiens, UniProt P08684+P20815); assay: Inhibition of CYP3A4/5 in human liver microsomes assessed as reduction in testosterone-beta-hydroxylation; format: ADME, Microsome; conditions: probe testosterone
Method in brief: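 CYP3A4 inhibition measured as inhibition of testosterone β-hydroxylation, reported as IC50 (µM).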

L6 = assay: Cytotoxicity against rat L6 cells after 72 hrs by Alamar Blue assay; format: cell-based; conditions: L6, 72 h
Method in brief: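 Counter-screen for cytotoxicity in uninfected L6 rat skeletal muscle myoblasts, with IC50 recorded in µM.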

Trypanosoma cruzi [5] = assay: Antitrypanosomal activity against Trypanosoma cruzi Tulahuen TcVI infected in Swiss mouse model of Chagas disease assessed as decrease in blood parasitemia level at 20 mg/kg once daily for 5 consecutive days through oral gavage starting on day 8 post infection measured 14 days post infection; format: functional; design: scale not given: the % may be the effect or the level left; method in brief: as §1
Trypanosoma cruzi [6] = assay: Antitrypanosomal activity against Trypanosoma cruzi Tulahuen TcVI infected in Swiss mouse model of Chagas disease assessed as decrease in blood parasitemia level at 50 mg/kg once daily for 5 consecutive days through oral gavage starting on day 8 post infection measured 14 days post infection; format: functional; design: scale not given: the % may be the effect or the level left; method in brief: as §1
Mus musculus [7] = assay: AUC (0 to 7.5 hrs) in Swiss mouse at 20 mg/kg, po; format: ADME, organism-based, Plasma; design: time < 7.5 hr, dose 20 mg/kg, route oral; conditions: in vivo
Method in brief: (§2)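 Non-infected male Swiss outbred mice received single oral gavage doses of 20, 50 and 100 mg/kg. […] Full-scan LC-MS was run on selected plasma samples to identify metabolites.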

[8] = Apparent half life in Swiss mouse at 20 to 100 mg/kg, po; format: ADME, organism-based; design: dose 20-100 mg/kg, route oral; conditions: in vivo, read-out: t1/2(app) (converted); method in brief: as §2
[9] = Tmax in Swiss mouse at 20 to 100 mg/kg, po; format: ADME, organism-based; design: dose 20-100 mg/kg, route oral; conditions: in vivo; method in brief: as §2
Mus musculus [10] = assay: AUC (0 to 7.5 hrs) in Swiss mouse at 100 mg/kg, po; format: ADME, organism-based, Plasma; design: time < 7.5 hr, dose 100 mg/kg, route oral; conditions: in vivo; method in brief: as §2
Mus musculus [11] = assay: AUC (0 to 7.5 hrs) in Swiss mouse at 50 mg/kg, po; format: ADME, organism-based, Plasma; design: time < 7.5 hr, dose 50 mg/kg, route oral; conditions: in vivo; method in brief: as §2
Mus musculus [12] = assay: Toxicity in Swiss mouse at 20 to 100 mg/kg, po; format: organism-based; design: dose 20-100 mg/kg, route oral; conditions: in vivo; method in brief: as §2
Trypanosoma cruzi [13] = assay: Antitrypanosomal activity against Trypanosoma cruzi Tulahuen TcVI infected in Swiss mouse model of Chagas disease assessed as increase in host survival at 100 mg/kg once daily for 5 consecutive days through oral gavage starting on day 8 post infection measured 14 days post infection; format: functional, organism-based; design: dose 100 mg/kg
Method in brief: (§3)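 Female Swiss mice (n = 5 per group) were infected with 25,000 blood-form T. cruzi Tulahuen TcVI trypomastigotes and dosed orally by gavage once daily for 5 days from day 8 pi.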

Trypanosoma cruzi [14] = assay: Antitrypanosomal activity against Trypanosoma cruzi Tulahuen TcVI infected in Swiss mouse model of Chagas disease assessed as increase in host survival at 20 mg/kg once daily for 5 consecutive days through oral gavage starting on day 8 post infection measured 14 days post infection; format: functional, organism-based; design: dose 20 mg/kg; method in brief: as §3
Trypanosoma cruzi [15] = assay: Antitrypanosomal activity against Trypanosoma cruzi Tulahuen TcVI infected in Swiss mouse model of Chagas disease assessed as increase in host survival at 50 mg/kg once daily for 5 consecutive days through oral gavage starting on day 8 post infection measured 14 days post infection; format: functional, organism-based; design: dose 50 mg/kg; method in brief: as §3

CS(=O)(=O)N1CCN(C(c2cccnc2)c2ccc(Cl)cc2F)CC1 (stereo not given) [listing 1 of 2 here]
selectivity ratio [1]: > 100
IC50 (Trypanosoma cruzi [2]): 35 nM
solubility kinetic [3]: 12.5 µg/mL (≈ 32.6 µM)
Activity (Trypanosoma cruzi [4]): 96%
IC50 (CYP3A4/5): 1300 nM
IC50 (L6): > 100000 nM
Activity (Trypanosoma cruzi [5]): 73%
Activity (Trypanosoma cruzi [6]): 95%

CC(=O)N1CCN(C(c2ccc(Cl)cc2)c2cccnc2)CC1.O=C(O)CC(O)(CC(=O)O)C(=O)O (stereo not given)
AUC (Mus musculus [7]): 2.3 µM·h
half-life [8]: 102 min
Tmax [9]: 15 min
AUC (Mus musculus [10]): 9.4 µM·h
AUC (Mus musculus [11]): 6.2 µM·h
Activity (Mus musculus [12]): Non-toxic

CS(=O)(=O)N1CCN(C(c2cccnc2)c2ccc(Cl)cc2F)CC1 (stereo not given) [listing 2 of 2 here]
Activity (Trypanosoma cruzi [13]): Active
Activity (Trypanosoma cruzi [14]): Active
Activity (Trypanosoma cruzi [15]): Active

CC[C@@H]([C@H](C)O)n1ncn(-c2ccc(N3CCN(c4ccc(OC[C@@H]5CO[C@@](Cn6cncn6)(c6ccc(F)cc6F)C5)cc4)CC3)cc2)c1=O [POSACONAZOLE]
IC50 (Trypanosoma cruzi [2]): 0.7 nM
Activity (Trypanosoma cruzi [13]): Active
Activity (Trypanosoma cruzi [4]): Active
IC50 (L6): > 100000 nM
Activity (Trypanosoma cruzi [15]): Active
Activity (Trypanosoma cruzi [6]): Active

CS(=O)(=O)N1CCN(C(c2cccnc2)c2ccc(Cl)cc2F)CC1.O=C(O)CC(O)(CC(=O)O)C(=O)O (stereo not given)
AUC (Mus musculus [7]): 7.2 µM·h
half-life [8]: 126 min
Tmax [9]: 15 min
AUC (Mus musculus [10]): 43.7 µM·h
AUC (Mus musculus [11]): 60.2 µM·h
Activity (Mus musculus [12]): Non-toxic

CC(=O)N1CCN(C(c2ccc(Cl)cc2)c2cccnc2)CC1 (stereo not given)
Activity (Trypanosoma cruzi [13]): Active
Activity (Trypanosoma cruzi [4]): inactive
Activity (Trypanosoma cruzi [5]): inactive
Activity (Trypanosoma cruzi [14]): Active
Activity (Trypanosoma cruzi [15]): Active
Activity (Trypanosoma cruzi [6]): inactive
